Data set [1] is described as follows: Volume of distribution at steady state in C57BL/6 mouse at 1 mg/kg, iv. It counts as ADME, organism-based. Further details: dose 1 mg/kg, route intravenous. The following applies: in vivo, read-out: Vdss. The gist of the method: (§1)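 Cassette PK in male C57BL/6 mice (20–30 g), up to five test compounds plus one reference. Iv 1 mg/kg in NMP/blank plasma 10/90 v/v, 5 mL/kg, saphenous vein. Oral 3 mg/kg suspended in 0.5% w/v carboxymethylcellulose in water/Tween 80 (99.5/0.5), 10 mL/kg gavage. Blood sampled 5 min (iv) or 15 min (po) to 24 h, n = 3 per time point, measured by LC/MS/MS.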

Data set [2] is described as follows: Ratio of drug level in brain to blood in C57BL/6 mouse at 3 mg/kg, po after 15 mins. It counts as ADME, organism-based. More on the design: dose 3 mg/kg, route oral. The gist of the method: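 Male C57BL/6 mice (20–30 g), cassette dosing of up to five compounds plus a reference. Blood and brain collected 15 min post-dose, n = 3. Brain homogenised in 2 mM KH2PO4 and extracted with acetonitrile. LC/MS/MS quantitation; mean brain/blood ratio.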

Data set [3] concerns Mus musculus. Nature of the data set: Induction of sleep in C57BL/6 mouse assessed as rapid eye movement and non-rapid eye movement sleep balance at 50 mg/kg, po measured during 1 hr by EEG/EMG analysis relative to vehicle-treated control. Type of data set: functional, organism-based. Further details: dose 50 mg/kg. The gist of the method: (§2)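 Male C57Bl/6 mice with implanted cortical EEG and EMG electrodes, 2-week recovery, 12/12 h light cycle. Vehicle (0.5% methylcellulose, 10 mL/kg po) given on day 2 and compound po on day 3, just before lights off. Recording ran 23 h. 10 s epochs scored as wake, NREM or REM from EEG/EMG plus infrared motility. Each animal served as its own vehicle control.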

Data set [4] concerns Mus musculus. Nature of the data set: Induction of sleep in C57BL/6 mouse assessed as increase in non-rapid eye movement at 50 mg/kg, po measured during 4 hrs by EEG/EMG analysis relative to vehicle-treated control. Type of data set: functional, organism-based. More on the design: dose 50 mg/kg. In outline: (§3)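 Male C57Bl/6 mice with implanted cortical EEG screw electrodes and EMG, recovered 2 weeks, 12 h/12 h light/dark cycle. Crossover: vehicle (0.5% methylcellulose, 10 mL/kg po) on day 2, compound po on day 3, each given 5–15 min before lights-off. 23 h recordings; EEG filtered 0.3–30 Hz, EMG 5–30 Hz; 10 s epochs scored as wake, NREM or REM from EEG/EMG and infrared motility.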

In data set [5] the test system is Brain. Nature of the data set: Drug uptake in C57BL/6 mouse brain at 50 mg/kg after 1 hr by LC-MS/MS analysis. Further details: dose 50 mg/kg. The following applies: in vivo. Type of data set: ADME, organism-based. In outline: (§4)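 Satellite PK group: oral gavage of 50 mg/kg suspended in 0.5% w/v methylcellulose in water, 10 mL/kg. Blood and brain taken after decapitation at 15 and 60 min post-dose, n = 3 mice per time point, stored at −20 °C. Brain homogenised in 2 mM KH₂PO₄; acetonitrile quench with internal standard; LC/MS/MS against six-level calibration curve. Mean ± SD reported.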

Data set [6] has as its target T1, Orexin receptor type 2 (Mus musculus, UniProt P58308).
T1 sequence (P58308 whole entry): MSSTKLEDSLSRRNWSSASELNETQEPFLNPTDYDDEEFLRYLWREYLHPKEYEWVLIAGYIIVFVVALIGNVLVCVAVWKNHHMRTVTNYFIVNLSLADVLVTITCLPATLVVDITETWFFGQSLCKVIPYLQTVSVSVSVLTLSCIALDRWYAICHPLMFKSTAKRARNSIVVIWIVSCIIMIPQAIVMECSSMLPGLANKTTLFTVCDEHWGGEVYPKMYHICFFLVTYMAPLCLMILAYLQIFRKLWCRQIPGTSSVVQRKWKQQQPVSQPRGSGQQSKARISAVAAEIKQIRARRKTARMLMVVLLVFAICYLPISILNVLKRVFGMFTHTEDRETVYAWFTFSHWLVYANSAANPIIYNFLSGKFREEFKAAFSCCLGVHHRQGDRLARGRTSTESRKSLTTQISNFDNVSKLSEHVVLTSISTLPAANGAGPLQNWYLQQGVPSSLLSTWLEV
Nature of the data set: Antagonist activity at mouse OX2 receptor expressed in HEK cells assessed as inhibition of orexin A-induced Ca2+ accumulation after 1 hr by Fluo-4-AM staining-based FLIPR assay. It counts as functional, cell-based, HEK293.

Data set [7] can be described thus: Drug uptake in C57BL/6 mouse blood at 50 mg/kg after 1 hr by LC-MS/MS analysis. It counts as ADME, organism-based. More on the design: dose 50 mg/kg. The following applies: read-out: Drug uptake. The gist of the method: as §4
Data set [8] has as its system Mus musculus. Nature of the data set: Effect on locomotion in C57BL/6 mouse assessed as reduction of motility at 50 mg/kg, po measured up to 4 hrs. It counts as functional, organism-based. Further details: dose 50 mg/kg. The gist of the method:
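Mice habituated, then dosed orally immediately before lights-off (15:00, start of active phase); vehicle 0.5% methylcellulose in water. Inactivity = any minute with no infrared beam breaks. Per-animal difference between inactivity 15:00–19:00 post-dose and the same 4 h during habituation 24 h earlier. n = 6; one-way ANOVA with Dunnett's test versus vehicle.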

Data set [9] relates to Brain. Nature of the data set: Fraction unbound in C57BL/6 mouse brain at 50 mg/kg, po after 1 hr by LC-MS/MS analysis. It counts as ADME, organism-based. More on the design: dose 50 mg/kg, route oral. As to conditions: in vivo. In outline: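 Unbound fraction assessed in mouse brain homogenate by a slightly adapted literature method, measured separately from the dosed animals. Free brain level obtained by multiplying fraction unbound by brain concentration from the 50 mg/kg po satellite group at 60 min. Mean ± SD, n = 3.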

Data set [10] can be described thus: Cmax in C57BL/6 mouse blood at 3 mg/kg, po. Type of data set: ADME, organism-based. More on the design: dose 3 mg/kg, route oral. In outline:
as §1

Data set [11] is described as follows: Oral bioavailability in C57BL/6 mouse blood at 3 mg/kg. Type of data set: ADME, organism-based. The gist of the method:
as §1

Data set [12] is described as follows: Total blood clearance in C57BL/6 mouse at 1 mg/kg, iv. More on the design: dose 1 mg/kg, route intravenous. It counts as ADME, organism-based. In outline:
as §1

Data set [13] has as its system Mus musculus. Nature of the data set: Induction of sleep in C57BL/6 mouse assessed as increase in rapid eye movement at 50 mg/kg, po measured during 1 hr by EEG/EMG analysis relative to vehicle-treated control. Type of data set: functional, organism-based. More on the design: dose 50 mg/kg. In outline:
as §2

Data set [14] concerns Mus musculus. Nature of the data set: Induction of sleep in C57BL/6 mouse assessed as increase in total sleep time at 50 mg/kg, po measured during first 4 hrs by EEG/EMG analysis relative to vehicle-treated control.
Data set [15] has as its target T2, Orexin/Hypocretin receptor type 1 (Mus musculus, UniProt P58307).
T2 sequence (P58307 whole entry): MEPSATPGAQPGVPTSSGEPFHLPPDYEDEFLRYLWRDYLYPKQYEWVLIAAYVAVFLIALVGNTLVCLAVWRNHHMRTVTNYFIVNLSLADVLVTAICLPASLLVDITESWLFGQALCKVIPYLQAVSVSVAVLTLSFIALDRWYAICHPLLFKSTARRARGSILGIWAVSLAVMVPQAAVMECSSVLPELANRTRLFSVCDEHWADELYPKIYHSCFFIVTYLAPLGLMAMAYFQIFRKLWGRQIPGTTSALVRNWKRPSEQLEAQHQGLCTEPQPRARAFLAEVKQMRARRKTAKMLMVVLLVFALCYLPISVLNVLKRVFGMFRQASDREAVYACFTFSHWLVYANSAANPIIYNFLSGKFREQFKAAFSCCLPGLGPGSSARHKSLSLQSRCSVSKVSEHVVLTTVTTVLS
Nature of the data set: Antagonist activity at mouse OX1 receptor expressed in CHO cells assessed as inhibition of orexin A-induced Ca2+ accumulation after 1 hr by Fluo-4-AM staining-based FLIPR assay. It counts as functional, cell-based.

Data set [16] relates to Mus musculus. Nature of the data set: Induction of sleep in C57BL/6 mouse assessed as increased rapid eye movement sleep proportion at 50 mg/kg, po measured during 1 hr by EEG/EMG analysis relative to vehicle-treated control. It counts as functional, organism-based. More on the design: dose 50 mg/kg. The gist of the method: as §3
A short description of data set [17]: AUC (infinity) in C57BL/6 mouse blood at 3 mg/kg, po. Type of data set: ADME, organism-based. More on the design: time infinity, dose 3 mg/kg, route oral. In outline:
as §1

Data set [18] relates to Mus musculus. Nature of the data set: Induction of sleep in C57BL/6 mouse assessed as increase in rapid eye movement at 50 mg/kg, po measured during 4 hrs by EEG/EMG analysis relative to vehicle-treated control. It counts as functional, organism-based. More on the design: dose 50 mg/kg. In outline: as §3

Data on 2 compounds can be found in ChEMBL document CHEMBL2434958, “Identification of a novel series of orexin receptor antagonists with a distinct effect on sleep architecture for the treatment of insomnia” (J Med Chem, 2013).

The structures appear in SMILES notation. The source made the active and inactive calls. No cut-off for these calls is given here.

For `COc1ccnc(N2CCC3(CCCN(Cc4c[nH]c5ccccc45)C3=O)CC2)n1`, the Vd in data set [1] was 1.6 L/kg. Besides, the Kp (usually tissue or fluid exposure divided by exposure in the circulation) at 0.25 h in data set [2] came out at 1.1. For the same compound, the result in [3] and in [13] was inactive. The outcome in data set [4], in data set [8], in [14] and in [16] was Active. The compound also gave a Drug uptake in [5] of 8778 pmol/g. Further, the inhibition constant Ki (in general, the dissociation constant of the complex between target and ligand, obtained from inhibition or displacement) in data set [6] is 58.9 nM; in data set [15], 457 nM. Also, in data set [7], the concentration at 1 h was determined as 6.91 µM. For the same compound, in data set [9], the Fu turned out to be 0.61%. For the same compound, the peak level in data set [10] (Cmax) was 0.864 µM. Besides, the bioavailability (commonly the share of a dose that reaches the circulation, judged against a reference dose that is usually intravenous) in [11] was 47%. The clearance (in general, the volume of plasma or blood freed of the substance per unit of time) in [12] stood at 28 mL/min/kg. In [17], the total exposure AUC(0-inf) (commonly the area under the concentration-time curve extrapolated to infinity) is 2.09 µM·h.

On to `Cc1ccc(-n2nccn2)c(C(=O)N2CCN(c3nc4cc(Cl)ccc4o3)CC[C@H]2C)c1` [SUVOREXANT], for which the outcome in data set [4], in data set [8], in [18], in [14] and in data set [16] was Active. Further, in data set [5], the Drug uptake came out at 10329 pmol/g. Further, the Ki in data set [6] is 8.71 nM; in [15] it was 1.7 nM. In [7], the concentration at 1 h stood at 10.5 µM. In addition, the Fu in data set [9] is 0.65%.
